Experimental data: ChEMBL document CHEMBL1157882, “Novel 2-[(benzylamino)methyl]pyrrolidine-3,4-diol derivatives as alpha-mannosidase inhibitors and with antitumor activities against hematological and solid malignancies” (Bioorg Med Chem, 2010)
Activity calls are given as the source filed them. The rule behind the calls is not given here.

Columns and labels:
Oryza sativa = assay: Inhibition of alpha-glucosidase from rice at 1 mM at pH 4
Outline: (§1)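 Glycosidase panel of commercial enzymes assayed at each enzyme's optimal pH with compound at 1 mM; percentage inhibition of enzyme activity calculated.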

Prunus dulcis = assay: Inhibition of beta-glucosidase from almond at 1 mM at pH 5; outline: as §1
Helix pomatia = assay: Inhibition of beta-mannosidase from snail at pH 4; design: concentration or dose not given beside the values; details: concentration not given here
Aspergillus niger = assay: Inhibition of beta-xylosidase from Aspergillus niger at pH 5; design: concentration or dose not given beside the values; details: concentration not given here
Bos taurus = species on record: Bos taurus; assay: Inhibition of beta-N-acetylglucosaminidase from bovine kidney at pH 4; design: concentration or dose not given beside the values; details: concentration not given here
U-266 = assay: Cytotoxicity against human U266 cells after 72 hrs by colorimetric assay; assay type: functional, cell-based; details: Homo sapiens, U-266, 72 h; read-out: IC50
Outline: (§2)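 Cells grown in McCoy's medium (adherent lines) or RPMI-1640 (U266), each with 10% FBS, L-glutamine and antibiotics, at 37 °C in 5% CO₂. Compound dissolved as a 100 mM DMSO stock, final DMSO ≤0.4%. Cells were exposed for 72 h across a 10^-2 to 400 µM range. Viability was read by CellTiter 96 Aqueous (2–4 h incubation, absorbance 490 nm). Triplicate wells; IC50 from curve fitting.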

A549 [1] = assay: Cytotoxicity against human A549 cells after 72 hrs by colorimetric assay; assay type: functional, cell-based; details: Homo sapiens, A549, 72 h; read-out: IC50; outline: as §2
SK-BR-3 [2] = assay: Cytotoxicity against human SKBR3 cells after 72 hrs by colorimetric assay; assay type: functional, cell-based; details: Homo sapiens, SK-BR-3, 72 h; read-out: IC50; outline: as §2
A549 [3] = assay: Cytotoxicity against human A549 cells after 72 hrs by colorimetric assay in presence of antioxidant N-acetyl-cysteine; assay type: functional, cell-based
A549 [4] = assay: Cytotoxicity against human A549 cells after 72 hrs by colorimetric assay in presence of pan-caspase inhibitor zVAD-fmk; assay type: functional, cell-based
SK-BR-3 [5] = assay: Cell cycle arrest in human SKBR3 cells by accumulation of cells at G2/M phase at 50 uM after 48 hrs by propidium iodide-staining based flow cytometry (reference value: 16%); assay type: functional
SK-BR-3 [6] = assay: Cell cycle arrest in human SKBR3 cells by accumulation of cells at G2/M phase at 100 uM after 48 hrs by propidium iodide-staining based flow cytometry (reference value: 16%); assay type: functional
SK-BR-3 [7] = assay: Cell cycle arrest in human SKBR3 cells by accumulation of cells at S phase at 200 uM after 48 hrs by propidium iodide-staining based flow cytometry (reference value: 30%); assay type: functional
SK-BR-3 [8] = assay: Cell cycle arrest in human SKBR3 cells by accumulation of cells at G2/M phase at 200 uM after 48 hrs by propidium iodide-staining based flow cytometry (reference value: 16%); assay type: functional
MCF7 [9] = assay: Decrease in cyclinE1 mRNA level in human MCF7 cells at 50 uM after 12 hrs by TLDA; assay type: functional, cell-based
Outline: (§3)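 SKBR3 and MCF7 cells seeded at 2 × 10⁵ per well, treated 12 h with 50 µM compound (DMSO stock); total RNA extracted, cDNA made with random hexamers, gene expression profiled by TaqMan low-density arrays (qPCR, duplicate per gene). Normalised to RPLP0; fold change versus DMSO vehicle-treated cells, calculated as 2^-ΔΔCT.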

MCF7 [10] = assay: Increase in CDKN1A mRNA level in human MCF7 cells at 50 uM after 12 hrs by TLDA; assay type: functional, cell-based; outline: as §3
[11] = Cytotoxicity in human multiple myeloma cells assessed as viable cells at 50 uM after 24 hrs by annexin V/propidium iodide staining based flow cytometry (reference value: 48.2%); assay type: functional; details: Multiple myeloma cell, read-out: Activity
[12] = Cytotoxicity in human multiple myeloma cells assessed as late apoptotic/necrotic cells at 50 uM after 24 hrs by annexin V/propidium iodide staining based flow cytometry (reference value: 9.1%); assay type: functional, Multiple myeloma cell
[13] = Cytotoxicity in human multiple myeloma cells assessed as late apoptotic/necrotic cells at 100 uM after 24 hrs by annexin V/propidium iodide staining based flow cytometry (reference value: 9.1%); assay type: functional, Multiple myeloma cell
[14] = Cytotoxicity in human multiple myeloma cells assessed as late apoptotic/necrotic cells at 200 uM after 24 hrs by annexin V/propidium iodide staining based flow cytometry (reference value: 9.1%); assay type: functional, Multiple myeloma cell
[15] = Cytotoxicity in human B-CLL assessed as viable cells at 50 uM after 24 hrs by annexin V/propidium iodide staining based flow cytometry (reference value: 65.8 to 78%); assay type: functional; details: read-out: Activity
[16] = Cytotoxicity in human B-CLL assessed as viable cells at 100 uM after 24 hrs by annexin V/propidium iodide staining based flow cytometry (reference value: 65.8 to 78%); assay type: functional; details: read-out: Activity
[17] = Cytotoxicity in human B-CLL assessed as early apoptotic cells at 50 uM after 24 hrs by annexin V/propidium iodide staining based flow cytometry (reference value: 3.6 to 20.2%); assay type: functional
[18] = Cytotoxicity in human B-CLL assessed as early apoptotic cells at 100 uM after 24 hrs by annexin V/propidium iodide staining based flow cytometry (reference value: 3.6 to 20.2%); assay type: functional
[19] = Cytotoxicity in human B-CLL assessed as early apoptotic cells at 200 uM after 24 hrs by annexin V/propidium iodide staining based flow cytometry (reference value: 3.6 to 20.2%); assay type: functional
[20] = Cytotoxicity in human B-CLL assessed as late apoptotic/necrotic cells at 200 uM after 24 hrs by annexin V/propidium iodide staining based flow cytometry (reference value: 10 to 14.7%); assay type: functional
[21] = Cytotoxicity in human B-CLL assessed as pre-necrotic cells at 50 uM after 24 hrs by annexin V/propidium iodide staining based flow cytometry (reference value: 1.3 to 3.7%); assay type: functional
[22] = Cytotoxicity in human B-CLL assessed as pre-necrotic cells at 100 uM after 24 hrs by annexin V/propidium iodide staining based flow cytometry (reference value: 1.3 to 3.7%); assay type: functional
[23] = molecular target: T1, Tissue alpha-L-fucosidase (Bos taurus) (UniProt Q2KIM0); assay: Inhibition of alpha-L-fucosidase from bovine kidney at 1 mM at pH 6; outline: as §1
T1 sequence (whole entry): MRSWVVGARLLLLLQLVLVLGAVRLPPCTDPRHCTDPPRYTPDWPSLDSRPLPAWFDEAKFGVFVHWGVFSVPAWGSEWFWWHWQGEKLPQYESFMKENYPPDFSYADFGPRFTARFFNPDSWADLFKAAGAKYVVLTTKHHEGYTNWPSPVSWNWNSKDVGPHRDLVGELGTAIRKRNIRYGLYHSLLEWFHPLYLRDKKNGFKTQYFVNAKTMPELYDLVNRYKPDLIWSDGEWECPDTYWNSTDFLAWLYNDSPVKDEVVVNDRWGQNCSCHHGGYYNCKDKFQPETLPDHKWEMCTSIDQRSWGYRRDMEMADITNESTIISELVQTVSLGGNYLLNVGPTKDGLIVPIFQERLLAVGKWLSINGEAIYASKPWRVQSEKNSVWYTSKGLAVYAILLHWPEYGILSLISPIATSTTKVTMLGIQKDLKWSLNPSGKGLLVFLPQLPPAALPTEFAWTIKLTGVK

[24] = molecular target: Beta-galactosidase (Escherichia coli) (UniProt Q8VNN2); assay: Inhibition of beta-galactosidase from Escherichia coli at 1 mM at pH 7; outline: as §1
Saccharomyces cerevisiae = assay: Inhibition of alpha-glucosidase from yeast at 1 mM at pH 7; outline: as §1

Chain of Beta-galactosidase (Escherichia coli) (Q8VNN2 whole entry, looked up): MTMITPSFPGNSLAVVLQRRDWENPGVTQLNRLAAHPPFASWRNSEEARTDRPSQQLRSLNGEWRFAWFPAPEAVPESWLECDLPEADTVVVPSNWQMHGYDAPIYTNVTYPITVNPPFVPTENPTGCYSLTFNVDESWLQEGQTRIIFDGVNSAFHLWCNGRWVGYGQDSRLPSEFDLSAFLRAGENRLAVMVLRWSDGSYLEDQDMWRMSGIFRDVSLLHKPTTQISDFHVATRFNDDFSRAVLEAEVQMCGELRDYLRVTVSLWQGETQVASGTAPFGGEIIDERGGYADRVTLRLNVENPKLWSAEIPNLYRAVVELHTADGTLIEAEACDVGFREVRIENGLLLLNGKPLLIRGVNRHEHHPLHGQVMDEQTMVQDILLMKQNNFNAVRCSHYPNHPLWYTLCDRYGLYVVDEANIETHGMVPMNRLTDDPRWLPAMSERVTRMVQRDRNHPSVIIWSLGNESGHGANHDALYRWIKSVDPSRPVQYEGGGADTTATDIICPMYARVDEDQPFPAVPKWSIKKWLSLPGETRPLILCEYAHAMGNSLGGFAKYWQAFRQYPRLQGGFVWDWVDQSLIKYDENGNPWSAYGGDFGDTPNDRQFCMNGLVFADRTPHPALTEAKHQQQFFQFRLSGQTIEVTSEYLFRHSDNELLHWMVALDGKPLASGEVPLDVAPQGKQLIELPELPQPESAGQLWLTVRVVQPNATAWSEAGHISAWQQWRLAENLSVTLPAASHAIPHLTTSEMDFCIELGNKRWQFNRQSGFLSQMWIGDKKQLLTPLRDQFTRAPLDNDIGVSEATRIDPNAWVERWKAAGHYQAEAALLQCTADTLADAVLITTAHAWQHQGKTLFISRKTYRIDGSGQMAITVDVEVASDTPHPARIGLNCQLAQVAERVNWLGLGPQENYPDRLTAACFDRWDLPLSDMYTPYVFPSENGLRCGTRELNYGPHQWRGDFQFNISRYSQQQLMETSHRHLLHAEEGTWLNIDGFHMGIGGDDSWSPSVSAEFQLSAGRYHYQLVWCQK

Structure (SMILES): OC[C@H](NC[C@H]1NC[C@H](O)[C@@H]1O)c1ccc(-c2ccc(C(F)(F)F)cc2)cc1
- inhibition (Oryza sativa): < 10%
- inhibition (Prunus dulcis): 50%
- inhibition (Helix pomatia): < 10%
- inhibition (Aspergillus niger): 52%
- inhibition (Bos taurus): < 10%
- IC50 (U-266): 50 µM
- IC50 (A549 [1]): 152 µM
- IC50 (SK-BR-3 [2]): 48 µM
- Activity (A549 [3]): Active
- Activity (A549 [4]): Active
- Activity (SK-BR-3 [5]): 13%
- Activity (SK-BR-3 [6]): 43%
- Activity (SK-BR-3 [7]): 16%
- Activity (SK-BR-3 [8]): 42%
- Activity (MCF7 [9]): Active
- Activity (MCF7 [10]): Active
- viability at 50 µM [11]: 42.8%
- Activity [12]: 37.9%
- Activity [13]: 52.6%
- Activity [14]: 75.4%
- viability at 50 µM [15]: 27%
- viability at 100 µM [16]: 5.1%
- Activity [17]: 11.3%
- Activity [18]: 2.7%
- Activity [19]: 1%
- Activity [20]: 55.6%
- Activity [21]: 0.8%
- Activity [22]: 0.8%
- inhibition [23]: < 10%
- inhibition [24]: < 10%
- inhibition (Saccharomyces cerevisiae): < 10%
